Measurements from ChEMBL document CHEMBL1828575, “Design, synthesis and antiproliferative activities of biarylolefins based on polyhydroxylated and carbohydrate scaffolds” (Eur J Med Chem, 2011).

What was measured:
Format in all cases: functional
DU-145 = experiment: Cytotoxicity against human DU145 cells assessed as cellular growth at 10 uM after 48 hrs by SRB assay
Procedure, shortened: (§1)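 NCI60 single-dose screen of cells in RPMI 1640 with 5% FBS and 2 mM L-glutamine, preincubated 24 h at 37 °C, 5% CO₂. Cells were then exposed 48 h to compound added from DMSO stock. TCA-fixed, stained with 0.4% SRB in 1% acetic acid, dye solubilised in 10 mM Tris base and read at 515 nm. Growth is given as percent of untreated control.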

KM12 [1] = experiment: Cytotoxicity against human KM12 cells assessed as cellular growth at 10 uM after 48 hrs by SRB assay; procedure, shortened: as §1
SR = experiment: Cytotoxicity against human SR cells assessed as cellular growth at 10 uM after 48 hrs by SRB assay
Procedure, shortened: (§2)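 NCI-60 panel lines grown in RPMI 1640 with 5% FBS and 2 mM L-glutamine. Plated at 5000–40,000 cells/well and preincubated 24 h at 37 °C, 5% CO₂, with time-zero plates fixed in TCA. Compounds, dissolved in DMSO and diluted in medium, were applied for 48 h. Cells were TCA-fixed (10% final for adherent, 16% for suspension) and stained with 0.4% SRB in 1% acetic acid. Dye was solubilised in 10 mM Tris base and read at 515 nm; growth was expressed as a percentage of untreated control.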

A549 = experiment: Cytotoxicity against human A549 cells assessed as cellular growth at 10 uM after 48 hrs by SRB assay; procedure, shortened: as §1
HCT-116 = experiment: Cytotoxicity against human HCT116 cells assessed as cellular growth at 10 uM after 48 hrs by SRB assay; procedure, shortened: as §1
NCI-H226 = experiment: Cytotoxicity against human NCI-H226 cells assessed as cellular growth at 10 uM after 48 hrs by SRB assay; procedure, shortened: as §2
SF-539 = experiment: Cytotoxicity against human SF539 cells assessed as cellular growth at 10 uM after 48 hrs by SRB assay; procedure, shortened: as §2
SNB-75 = experiment: Cytotoxicity against human SNB75 cells assessed as cellular growth at 10 uM after 48 hrs by SRB assay; procedure, shortened: as §2
OVCAR-4 = experiment: Cytotoxicity against human OVCAR4 cells assessed as cellular growth at 10 uM after 48 hrs by SRB assay; procedure, shortened: as §2
NCI/ADR-RES [2] = experiment: Cytotoxicity against human NCI/ADR-RES cells assessed as cellular growth at 10 uM after 48 hrs by SRB assay; procedure, shortened: as §2
SN12C = experiment: Cytotoxicity against human SN12C cells assessed as cellular growth at 10 uM after 48 hrs by SRB assay; procedure, shortened: as §2
MDA-MB-468 = experiment: Cytotoxicity against human MDA-MB-468 cells assessed as cellular growth at 10 uM after 48 hrs by SRB assay; procedure, shortened: as §2
KM12 [3] = experiment: Antitumor activity against human KM12 cells after 48 hrs by SRB assay; settings: KM12, 48 h
Procedure, shortened: (§3)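 NCI60 panel in RPMI 1640 with 5% FBS and 2 mM L-glutamine. Cells were plated at 5000–40,000/well by doubling time, held 24 h, then time-zero plates were TCA-fixed. Five concentrations (10-fold or half-log dilutions of DMSO stocks) were applied for 48 h at 37 °C, 5% CO2. Cells were fixed with cold TCA (10% final adherent, 16% suspension) and stained with 0.4% SRB. Bound dye was dissolved in 10 mM Tris and read at 515 nm. GI50, TGI and LC50 were calculated per line.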

U-251 = experiment: Antitumor activity against human U251 cells after 48 hrs by SRB assay; settings: U-251, 48 h
Procedure, shortened: (§4)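 NCI60 panel cells grown in RPMI 1640 with 5% FBS and 2 mM L-glutamine, plated at 5000–40,000 cells/well and preincubated 24 h at 37 °C, 5% CO₂. Compound was added from DMSO at five concentrations, 10-fold or 1/2 log dilutions, then incubated 48 h.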

SK-MEL-2 = experiment: Antitumor activity against human SK-MEL-2 cells after 48 hrs by SRB assay; settings: SK-MEL-2, 48 h; procedure, shortened: as §4
NCI/ADR-RES [4] = experiment: Antitumor activity against human NCI/ADR-RES cells after 48 hrs by SRB assay; procedure, shortened: as §3
CAKI-1 = experiment: Antitumor activity against human Caki1 cells after 48 hrs by SRB assay; settings: CAKI-1, 48 h; procedure, shortened: as §3
ACHN = experiment: Antitumor activity against human ACHN cells after 48 hrs by SRB assay; procedure, shortened: as §3
A498 = experiment: Antitumor activity against human A498 cells after 48 hrs by SRB assay; settings: A498, 48 h; procedure, shortened: as §3
NCI-H460 = experiment: Antitumor activity against human NCI-H460 cells after 48 hrs by SRB assay; settings: NCI-H460, 48 h; procedure, shortened: as §3
NCI-H23 = experiment: Antitumor activity against human NCI-H23 cells after 48 hrs by SRB assay; settings: NCI-H23, 48 h; procedure, shortened: as §3
RPMI-8226 = experiment: Antitumor activity against human RPMI8226 cells after 48 hrs by SRB assay; settings: RPMI-8226, 48 h; procedure, shortened: as §3
K562 = experiment: Antitumor activity against human K562 cells after 48 hrs by SRB assay; settings: K562, 48 h; procedure, shortened: as §3
SK-MEL-28 = experiment: Antitumor activity against human SK-MEL-28 cells after 48 hrs by SRB assay; settings: SK-MEL-28, 48 h; procedure, shortened: as §4
[5] = read-out: LC50 (the source's name)
[6] = read-out: pLC50 (the source's name) (converted)

Compound: COc1cc(/C(=C2\O[C@@H]([C@H]3COC(C)(C)O3)[C@H]3OC(C)(C)O[C@@H]23)c2ccc3ccccc3c2)cc(OC)c1OC
- Activity (DU-145): 2.86%
- Activity (KM12 [1]): 33.42%
- Activity (SR): 51.36%
- Activity (A549): -9.4%
- Activity (HCT-116): 58.36%
- Activity (NCI-H226): 66.92%
- Activity (SF-539): 26.42%
- Activity (SNB-75): 41.12%
- Activity (OVCAR-4): 25.7%
- Activity (NCI/ADR-RES [2]): 25.91%
- Activity (SN12C): 24.83%
- Activity (MDA-MB-468): 51.21%
- GI50 (KM12 [3]): 6 µM
- LC50 (KM12 [3]): > 100 µM
- TGI (KM12 [3]): > 100 µM
- GI50 (U-251): 3.12 µM
- TGI (U-251): 11.8 µM
- CC50 (U-251; [5]): > 100 µM
- GI50 (SK-MEL-2): 1.53 µM
- TGI (SK-MEL-2): 4.12 µM
- CC50 (SK-MEL-2; [5]): 24.1 µM
- GI50 (NCI/ADR-RES [4]): 4.26 µM
- LC50 (NCI/ADR-RES [4]): > 100 µM
- TGI (NCI/ADR-RES [4]): 22.3 µM
- GI50 (CAKI-1; read-out: GI50): 4.54 µM
- CC50 (CAKI-1; [5]): > 100 µM
- TGI (CAKI-1; read-out: TGI): > 100 µM
- GI50 (CAKI-1; read-out: pGI50 (converted)): 3.63 µM
- CC50 (CAKI-1; [6]): > 100 µM
- TGI (CAKI-1; read-out: pTGI (converted)): > 100 µM
- GI50 (ACHN; read-out: GI50): 4.39 µM
- CC50 (ACHN; [5]): > 100 µM
- TGI (ACHN; read-out: TGI): > 100 µM
- GI50 (ACHN; read-out: pGI50 (converted)): 4.57 µM
- CC50 (ACHN; [6]): > 100 µM
- TGI (ACHN; read-out: pTGI): > 100 µM
- GI50 (A498; read-out: GI50): 17.8 µM
- CC50 (A498; [5]): > 100 µM
- TGI (A498; read-out: TGI): 74.6 µM
- GI50 (A498; read-out: pGI50 (converted)): 4.37 µM
- CC50 (A498; [6]): > 100 µM
- TGI (A498; read-out: pTGI (converted)): > 100 µM
- GI50 (NCI-H460; read-out: GI50): 4.1 µM
- CC50 (NCI-H460; [5]): > 100 µM
- TGI (NCI-H460; read-out: TGI): > 100 µM
- GI50 (NCI-H460; read-out: pGI50 (converted)): 4.07 µM
- CC50 (NCI-H460; [6]): > 100 µM
- TGI (NCI-H460; read-out: pTGI): > 100 µM
- GI50 (NCI-H23; read-out: GI50): 5.43 µM
- CC50 (NCI-H23; [5]): > 100 µM
- TGI (NCI-H23; read-out: TGI): > 100 µM
- GI50 (NCI-H23; read-out: pGI50 (converted)): 5.37 µM
- CC50 (NCI-H23; [6]): > 100 µM
- TGI (NCI-H23; read-out: pTGI (converted)): > 100 µM
- LC50 (concentration killing 50% of starting cells) (RPMI-8226): > 100 µM
- GI50 (RPMI-8226; read-out: GI50): 33.3 µM
- TGI (RPMI-8226; read-out: TGI): > 100 µM
- GI50 (RPMI-8226; read-out: pGI50 (converted)): 33.1 µM
- CC50 (RPMI-8226; [6]): > 100 µM
- TGI (RPMI-8226; read-out: pTGI (converted)): > 100 µM
- GI50 (K562; read-out: GI50): 4.02 µM
- CC50 (K562; [5]): > 100 µM
- TGI (K562; read-out: TGI): > 100 µM
- GI50 (K562; read-out: pGI50 (converted)): 3.98 µM
- CC50 (K562; [6]): > 100 µM
- TGI (K562; read-out: pTGI): > 100 µM
- LC50 (50% lethal concentration) (SK-MEL-28): > 100 µM
- GI50 (SK-MEL-28; read-out: GI50): 2.86 µM
- TGI (SK-MEL-28; read-out: TGI): 96.5 µM
- GI50 (SK-MEL-28; read-out: pGI50 (converted)): 2.88 µM
- CC50 (SK-MEL-28; [6]): > 100 µM
- TGI (SK-MEL-28; read-out: pTGI): > 100 µM
